Activity calls are given as the source filed them. The calls are words filed in the database; no cut-off is given here.
Experiments:
[1] = Downregulation of C/EBP delta mRNA level in mouse 3T3L1 cells at 3 uM after 2 and 24 hrs by RT-PCR analysis; format: functional, cell-based; settings: 3T3-L1
Summary of the method: (§1)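 3T3-L1 preadipocytes in adipogenic cocktail with compound (0.3-3.0 µM; 3 µM for the 2 h and 24 h time course). Total RNA extracted, cDNA made from 1 µg RNA with oligo primer, then PCR: 95 °C 10 min, 35 cycles of 95 °C 30 s, annealing 45 s, 72 °C 1 min, final 72 °C 10 min. Normalized to actin; n = 3.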

[2] = Cell cycle arrest in mouse 3T3L1 cells assessed as number of cells at G0/G1 phase at 1 uM after 24 hrs by flow cytometry (reference value: 37.6%); format: functional, cell-based; settings: 3T3-L1
[3] = target: T1, Serine/threonine-protein kinase STK11 (Mus musculus) (UniProt Q9WTK7); assay: Activation of LKB1-mediated AMPK in mouse 3T3L1 cells assessed as increase in phophorylated AMPK alpha at Thr 172 residue level at 3 uM after 10 mins by western blot analysis; format: cell-based; settings: 3T3-L1
T1 sequence (whole entry): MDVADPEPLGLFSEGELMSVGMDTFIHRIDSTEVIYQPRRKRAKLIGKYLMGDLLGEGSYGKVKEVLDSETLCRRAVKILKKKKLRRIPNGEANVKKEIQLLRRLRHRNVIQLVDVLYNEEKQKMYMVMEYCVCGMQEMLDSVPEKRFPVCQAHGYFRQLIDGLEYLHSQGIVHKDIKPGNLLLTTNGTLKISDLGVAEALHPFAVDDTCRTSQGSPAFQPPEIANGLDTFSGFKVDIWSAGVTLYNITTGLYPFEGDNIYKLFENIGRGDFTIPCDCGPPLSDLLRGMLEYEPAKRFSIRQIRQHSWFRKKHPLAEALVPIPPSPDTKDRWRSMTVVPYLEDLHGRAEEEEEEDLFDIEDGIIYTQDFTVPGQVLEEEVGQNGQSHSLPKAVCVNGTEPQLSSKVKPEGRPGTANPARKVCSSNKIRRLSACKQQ
Summary of the method: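 3T3-L1 preadipocytes held in adipogenic cocktail with or without compound at 3 µM, time course (10 min, 2 h, 24 h) during differentiation. Lysis in RIPA with protease/phosphatase inhibitors, SDS-PAGE, PVDF, BSA block, primary antibody 16 h at 4 °C, HRP secondary. Bands normalized to GAPDH, with the 10 min DMSO group set as 100%; n = 3.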

[4] = test system: HeLa; assay: Drug uptake in human HeLa cells measured from 5 mins to 1 hr by fluorescence analysis; format: ADME, cell-based
[5] = test system: 3T3-L1; assay: Induction of apoptosis in mouse 3T3L1 cells assessed as early apoptotic cells at 0.3 uM after 24 hrs by annexin-V-FITC and PI staining based flow cytometry (reference value: 0.56%); format: functional
[6] = Downregulation of C/EBP alpha level in mouse 3T3L1 cells at 0.3 to 3 uM after 3 days by western blot analysis; format: functional, cell-based; settings: 3T3-L1
Summary of the method: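 3T3-L1 preadipocytes incubated in adipogenic cocktail with or without compound (0.3, 1.0, 3.0 µM) for the stated periods. Protein levels measured by Western blot (RIPA lysis, PVDF, BSA block, primary 16 h at 4 °C, HRP secondary), normalized to GAPDH/Tubulin and expressed relative to controls; n = 3.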

[7] = Downregulation of PPAR-gamma mRNA level in mouse 3T3L1 cells at 0.3 to 3 uM after 24 hrs by RT-PCR analysis; format: functional, cell-based; settings: 3T3-L1; summary of the method: as §1
[8] = Decrease in triglyceride level in mouse 3T3L1 preadipocytes compound treated for 6 days measured on day 6 by oil red O staining based microscopic analysis; format: functional, cell-based
Summary of the method: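 3T3-L1 preadipocytes, 2 days post-confluent, treated at 0.01-10.0 µM for 6 days of differentiation, with compound added Day 0 and renewed Day 3. On Day 6, TG measured by TG assay (per protein) and confirmed by Oil Red O staining; n = 3.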

[9] = Decrease in triglyceride level in mouse 3T3L1 cells during all developmental stages at 0.5 uM for 9 days; format: functional, cell-based; settings: 3T3-L1
Summary of the method: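 During 3T3-L1 differentiation with compound present (0.5 µM, or 5 µM for one compound), cells were collected and counted every day and triglyceride content was measured by TG assay.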

[10] = Decrease in triglyceride accumulation in mouse 3T3L1 cells at 1 uM for 3 days oil red O staining based microscopic analysis; format: functional, cell-based; settings: 3T3-L1
Summary of the method: (§2)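 3T3-L1 cells differentiated from 2 days post-confluence with IBMX/dexamethasone/insulin cocktail for 3 days, then insulin medium to Day 6. Compounds at 1 and 10 µM added Day 0 for 3 days. Triglyceride read on Day 6 with Oil Red O (formaldehyde fixation, 30 min stain, isopropanol extraction, OD 510 nm); n = 3.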

[11] = Downregulation of C/EBP alpha mRNA level in mouse 3T3L1 cells at 0.3 to 3 uM after 24 hrs by RT-PCR analysis; format: functional, cell-based; settings: 3T3-L1; summary of the method: as §1
[12] = Decrease in triglyceride level in mouse 3T3L1 cells at 1 uM measured during 0 to 3 days by oil red O staining based microscopic analysis; format: functional, cell-based; settings: 3T3-L1
Summary of the method: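 3T3-L1 cells given 1 µM compound during day 0-3, 0-6, 0-9, 3-6, 3-9 or 6-9 of differentiation. On Day 9, intracellular lipid measured by TG assay (Triton lysate, GPO-POD kit, per protein) and by Oil Red O staining with microscopy; n = 3.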

[13] = Decrease in triglyceride accumulation in mouse 3T3L1 cells at 10 uM for 3 days oil red O staining based microscopic analysis; format: functional, cell-based; settings: 3T3-L1; summary of the method: as §2

O=Cc1c(-c2nc(NCCN3CCCC3)c3ccccc3n2)[nH]c2ccccc12
inhibition [1]: Active | Activity [2]: 42.9% | Activity [3]: Active | Drug uptake [4]: Active | Activity [5]: 1.58% | inhibition [6]: Active | inhibition [7]: Active | inhibition ([8]; 3T3-L1): Dose-dependent effect | EC50 ([8]; 3t3-l1): 17 nM | inhibition [9]: Active | inhibition [10]: 87.6% | inhibition [11]: Active | inhibition [12]: 85% | inhibition [13]: 94.9%

Reference: ChEMBL document CHEMBL3734704, “Synthesis and Biological Evaluation of Novel Bouchardatine Derivatives as Potential Adipogenesis/Lipogenesis Inhibitors for Antiobesity Treatment” (J Med Chem, 2015)
